# Test results taken from ChEMBL document CHEMBL6103663, “Enhanced Cytotoxicity of [10]-Gingerol-Coumarin-Triazole Hybrid as a Theranostic Agent for Triple Negative Breast Cancer” (ACS Med Chem Lett, 2025).
# Assays:
# MDA-MB-231 [1] = test: Cytotoxicity against human MDA-MB-231 cells measured after 48 hrs by MTT assay; type: functional, cell-based; conditions: MDA-MB-231, 48 h
# [2] = Drug internalization in human MDA-MB-231 cells assessed as intracellular uptake at 5 uM measured after 30 mins by CellMask Deep Red plasma membrane/MitoTracker Red FM/Hoechst staining based fluorescence microscopy; type: ADME, cell-based; conditions: mda-mb-231, 0.5 h
# How it was run: (§1)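 Cells (1.9 × 10^4/well) adhered for 24 h and were then given 5 μM compound, in duplicate at 37 °C, alongside untreated controls. They were stained with CellMask Deep Red, MitoTracker Red FM and Hoechst for 30 min at RT, then fixed in 4% PFA. Epifluorescence high-content imaging at 40× used a FITC filter with 488 nm excitation. The untreated autofluorescence mean set the threshold, and green area per cell was quantified in μm2.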
# MDA-MB-231 [3] = test: Cytotoxicity against human MDA-MB-231 cells measured after 24 hrs by resazurin dye based fluorescence assay; type: functional, cell-based; conditions: MDA-MB-231, 24 h
# How it was run: (§2)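 MDA-MB-231 cells in Leibovitz-L15 with 10% FBS, 10^4 cells/well, were allowed to adhere for 24 h at 37 °C. They were then exposed to a halving serial dilution from 250 to 0.98 μM (DMSO ≤0.5% final). Next came 10% resazurin for 4 h at 37 °C, with fluorescence read at λex 540 and λem […] nm. Assays used six technical replicates across three experiments. Results were expressed as % cell death, and IC50 was taken from regression (four-parameter logistic).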
# [4] = Drug internalization in human MDA-MB-231 cells assessed as appearance of small blebs colocalization with mitochondria at 5 uM measured after 1 hr by DAPI/FITC/TxRed/Cy5 staining based confocal microscopy; type: ADME; conditions: mda-mb-231, 1 h
# How it was run: (§3)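 Preparation was the same: 5 μM treatment at 37 °C in duplicate, then staining with CellMask Deep Red, MitoTracker Red FM and Hoechst, and 4% PFA fixation. Confocal Airyscan imaging at 40× used a 1 AU pinhole with gated channels: DAPI 410–508, FITC 493–571, TxRed 548–620 and Cy5 638–759 nm. Z-stacks gave orthogonal views, thresholded against untreated cells. Pearson's coefficient was calculated between the FITC and TxRed channels.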
# [5] = Drug internalization in human MDA-MB-231 cells assessed as increase in fluorescence at 5 uM measured after 30 mins by CellMask Deep Red plasma membrane/MitoTracker Red FM/Hoechst staining based fluorescence microscopy; type: ADME, cell-based; conditions: mda-mb-231, 0.5 h; how it was run: as §1
# [6] = Drug internalization in human MDA-MB-231 cells assessed as increase in fluorescence at 5 uM measured after 1 hr by CellMask Deep Red plasma membrane/MitoTracker Red FM/Hoechst staining based fluorescence microscopy; type: ADME, cell-based; conditions: mda-mb-231, 1 h; how it was run: as §1
# MDA-MB-231 [7] = test: Cytotoxicity against human MDA-MB-231 cells measured after 48 hrs by resazurin dye based fluorescence assay; type: functional, cell-based; conditions: MDA-MB-231, 48 h; how it was run: as §2
# [8] = Drug internalization in human MDA-MB-231 cells assessed as uptake in cellular perimeter at 5 uM measured after 30 mins by CellMask Deep Red plasma membrane/MitoTracker Red FM/Hoechst staining based fluorescence microscopy; type: ADME, cell-based; conditions: mda-mb-231, 0.5 h; how it was run: as §1
# [9] = Drug internalization in human MDA-MB-231 cells assessed as interaction with mitochondria at 5 uM measured after 30 mins by DAPI/FITC/TxRed/Cy5 staining based confocal microscopy; type: ADME; conditions: mda-mb-231, 0.5 h; how it was run: as §3
# [10] = Drug internalization in human MDA-MB-231 cell mitochondria assessed as appearance of green fluorescence throughout the cell at 5 uM measured after 2 hrs by DAPI/FITC/TxRed/Cy5 staining based confocal microscopy; type: ADME; conditions: mda-mb-231, 2 h; how it was run: as §3
# [11] = Drug internalization in human MDA-MB-231 cells assessed as appearance of diffuse layer of green fluorescence with small clusters inside the cell at 5 uM measured after 30 mins by DAPI/FITC/TxRed/Cy5 staining based confocal microscopy; type: ADME; conditions: mda-mb-231, 0.5 h; how it was run: as §3
# [12] = Drug internalization in human MDA-MB-231 cell mitochondria assessed as appearance of more clustered green fluorescence at 5 uM measured after 2 hrs by DAPI/FITC/TxRed/Cy5 staining based confocal microscopy; type: ADME; conditions: mda-mb-231, 2 h; how it was run: as §3
# [13] = Potency index, ratio of Met10G IC50 to test compound IC50 for cytotoxicity against human MDA-MB-231 cells after 48 hrs; type: functional
# [14] = Potency index, ratio of Met10G IC50 to test compound IC50 for cytotoxicity against human MDA-MB-231 cells after 24 hrs; type: functional
Drug uptake [2],Drug uptake [4],Drug uptake [5],Drug uptake [6],Drug uptake [8],Drug uptake [9],Drug uptake [10],Drug uptake [11],Drug uptake [12],Structure (SMILES),IC50 (MDA-MB-231 [1]) [µM],IC50 (MDA-MB-231 [3]) [µM],IC50 (MDA-MB-231 [7]) [µM],Ratio IC50 [13],Ratio IC50 [14]
,,,,,,,,,CCCCCCCCC[C@H](O)CC(=O)CCc1ccc(O)c(OC)c1,12.1,,,,
Active,Active,Active,Not_active,Active,Active,Active,Active,Active,CCCCCCCCCC(O)CC(=O)CCc1ccc(OC)c(OC)c1 (stereo unspecified),,45.6,26.9,,
Active,Active,Active,Not_active,Active,Active,Active,Active,Active,COc1cc(Cl)ccc1OCCCCc1cn(CCCNC(=O)c2cc3ccc(O)cc3oc2=O)nn1,,116,103,,
Active,Active,Active,Active,Active,Active,Active,Active,Active,CCCCCCCCC[C@H](O)CC(=O)CCc1ccc(OCCCCc2cn(CCCNC(=O)c3cc4ccc(O)cc4oc3=O)nn2)c(OC)c1,,19.1,2.3,<=10,2
